In assay [1] the test system is Rattus norvegicus. In words: Antiinflammatory activity in carrageenan-induced rat assessed as efficacy ratio for reduction in pleural effusion at 316 mg/kg, po after 5 hrs by Evans blue assay relative to control. In kind it is functional. In outline: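 Rats given 316 mg/kg orally (two rats), then intrapleural injection of 5 mL 0.075% Evans blue/0.5% carrageenan type 7. Pleural effusion volume measured at 5 h. Efficacy ratio is control effusion volume divided by treated effusion volume, judged by sequential analysis; a ratio ≥1.30 counts as active.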

Assay [2] deals with Rattus norvegicus. The assay can be described thus: Antiinflammatory activity in Evans blue carrageenan-induced pleural effusion rat model assessed as decrease in volume of pleural fluid at 100 mg/kg relative to control.
The test system of assay [3] is Rattus norvegicus. In words: Antiinflammatory activity in adjuvant-induced arthritic rat chronic inflammation model assessed as […] at 31.6 mg/kg. The format is functional, organism-based. Further details: dose 31.6 mg/kg.

The structures appear in SMILES notation. The source made the active and inactive calls. The rule behind the calls is not given here.

As to `CCOC(=O)c1nc(-c2ccccc2)c2ccccc2c1OC(C)=O`, the T/C with Rattus norvegicus [1] amounted to 1.06. Besides, the result with Rattus norvegicus [2] was inactive.
For `NC(=O)Cc1cc2ccccc2c(-c2ccc(Cl)cc2)n1`, the Activity in the assay on Rattus norvegicus [2] is recorded as 22%. Besides, the outcome with Rattus norvegicus [3] was inactive.
As for `Br.O=C(c1ccccc1)c1nccc2ccccc12`, the T/C in the assay on Rattus norvegicus [1] was 0.83. In addition, the result with Rattus norvegicus [2] was inactive.
Take `Br.CCOC(=O)c1cc2ccccc2cn1`: the T/C in the assay on Rattus norvegicus [1] turned out to be 1.97. Moreover, in the assay on Rattus norvegicus [2], the Activity turned out to be 1%.
With `O=C(O)c1cc2ccccc2c(-c2ccccc2)n1`, the T/C with Rattus norvegicus [1] amounted to 1.26. In addition, the outcome in the assay on Rattus norvegicus [2] was inactive.
For the compound `O=C(O)c1cc2ccccc2c(C(=O)c2ccccc2)n1`, in the assay with Rattus norvegicus [1], the T/C was determined as 1.28.
With `O=C(O)c1ccc2ccccc2c1` [BETA-NAPHTOIC ACID], the T/C with Rattus norvegicus [1] was 1.13. In addition, the result in the assay with Rattus norvegicus [2] was inactive.
Take `CCCCC1C(=O)N(c2ccccc2)N(c2ccccc2)C1=O`: the result in the assay on Rattus norvegicus [3] was Active.
Consider `NC(=O)Cc1cc2ccccc2c(-c2ccccc2)n1`, for which the T/C in the assay on Rattus norvegicus [1] stood at 1.33. In addition, the Activity in the assay on Rattus norvegicus [2] is listed as 14%.
For the compound `Br.O=C(c1ccccc1)c1ccccn1`, the T/C with Rattus norvegicus [1] is 1.23. Further, the outcome in the assay on Rattus norvegicus [2] was inactive.
The corresponding values for `Br.Cc1cc2ccccc2c(C(=O)c2ccccc2)n1` are 0.93 and “inactive”.
Regarding `Br.CCOC(=O)Cc1cc2ccccc2cn1`, the T/C in the assay on Rattus norvegicus [1] is reported as 1.2.
For `NC(=O)Cc1cc2ccccc2c(C(=O)c2ccccc2)n1`, the T/C in the assay on Rattus norvegicus [1] turned out to be 0.9. For the same compound, the outcome in the assay on Rattus norvegicus [2] was inactive.
For `NC(=O)Cc1cnc(-c2ccccc2)c2ccccc12`, in the assay with Rattus norvegicus [2], the Activity is 9%.

Source of the values: ChEMBL document CHEMBL3244351, “Aroyl- and arylisoquinolineacetic acids as antiinflammatory agents” (1978).
